Compound activity: PubChem, Broad Institute
Shown are actives, neighbours in structure and some others; about 5.9% of the full set was active somewhere.
T cruzi growth-1: inhibitors of T. cruzi proliferation. T. cruzi beta-gal in NIH3T3, GalScreen luminescence, 90 h. inhibition, % at 8.34 µM. 77,000 tested, 5.9% active;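 active = mean inhibition above about 93%, with at least 55% of replicates each passing it, limit read from the data, passing the limit was not always enough; inconclusive = only one of those two conditions holds; inactive = neither condition holds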
IDH1 R132H inh: blocks human IDH1 R132H reductase activity. O75874. diaphorase/resazurin fluorescence, 60 min. inhibition, % at 10 µM. 70,000 tested, 0.18% active; in the data active = inhibition above about 34%; inconclusive = no clear call, values can overlap the other calls; inactive = below about 11%
Target sequence (O75874 whole entry R132H): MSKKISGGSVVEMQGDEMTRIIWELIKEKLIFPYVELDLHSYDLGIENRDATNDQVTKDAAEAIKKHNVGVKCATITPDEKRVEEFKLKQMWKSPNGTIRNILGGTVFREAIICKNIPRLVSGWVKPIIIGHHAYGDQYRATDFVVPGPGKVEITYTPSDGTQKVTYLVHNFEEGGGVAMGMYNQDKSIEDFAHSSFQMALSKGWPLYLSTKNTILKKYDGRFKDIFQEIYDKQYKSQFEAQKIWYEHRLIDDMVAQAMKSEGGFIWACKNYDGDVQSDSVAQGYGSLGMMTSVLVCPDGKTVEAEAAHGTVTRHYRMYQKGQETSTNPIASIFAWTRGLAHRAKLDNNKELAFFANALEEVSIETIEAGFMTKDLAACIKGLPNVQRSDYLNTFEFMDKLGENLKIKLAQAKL
Pf Dd2 inh: blocks growth of Plasmodium falciparum Dd2 parasites; AID 1159554; activity change, % at 10 µM; P. falciparum Dd2 growth, SYBR Green, 72 h; stronger effect = lower value; 94,000 tested, 2.3% active; in the data active = activity change below about -80%; inconclusive = no clear call, values can overlap the other calls
KDM4C inh: blocks human GASC-1 (KDM4C) demethylase activity | Q9H3R0 | GST-KDM4C 2-372, H3K9me3 peptide, LANCE TR-FRET | inhibition, % at 12.5 µM | 96,000 tested, 0.15% active | AID 720574;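 active = mean replicate inhibition above about 25%, with at least 55% of replicates also reaching it, limit read from the data, passing the limit was not always enough; inconclusive = only one of those two conditions met; inactive = neither condition met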
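Compound: one test concentration per compound; Material: GST-GASC-1 enzyme fragment 2-372; Amount: GASC-1 enzyme at 10 nM final in reaction; Also added: H3K9me3 peptide substrate, Fe(II), 2-oxoglutarate; Technique: LANCE TR-FRET; Times: 30 min demethylation and 1 h detection at room temperature.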
T cruzi growth-2: inhibitors of T. cruzi proliferation; shares compounds with T cruzi growth-1; AID 651739; T. cruzi beta-gal in NIH3T3, GalScreen luminescence, 90 h; 5,600 tested, 72% active; inhibition, % at 8.35 µM;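 active = mean replicate inhibition above about 95% and at least 55% of replicates individually reaching it, limit read from the data; inconclusive = only one of the two criteria is met; inactive = neither criterion is met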
T cruzi growth-3: blocks T. cruzi growth in NIH3T3 host cells. inhibition, % at 2.09 µM. AID 651740. 5,600 tested, 21% active. shares compounds with T cruzi growth-1. T. cruzi beta-gal in NIH3T3, GalScreen luminescence, 90 h;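 active = mean inhibition above about 95%, with at least 55% of replicates also reaching it, limit read from the data; inconclusive = meets just one of the two conditions; inactive = meets neither condition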
NIH3T3 tox: cytotoxicity in mouse NIH/3T3 fibroblasts; AID 651742; 5,600 tested, 14% active; cytotoxicity (signal decrease), % at 8.35 µM; NIH/3T3 viability, CellTiter-Glo ATP luminescence, 90 h; shares compounds with T cruzi growth-1;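 active = mean signal decrease across replicates above about 35% based on untreated-well scatter, with enough replicates individually passing, limit read from the data; inconclusive = no rule stated though some were filed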
3T3 cytotox 2: kills mouse NIH/3T3 fibroblasts | 5,600 tested, 56% active | inhibition, % at 24.9 µM | AID 651744 | NIH/3T3 viability, CellTiter-Glo ATP luminescence, 90 h | shares compounds with T cruzi growth-1;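 active = mean loss of cell viability signal at or above a set limit, and enough replicates individually reaching it; inconclusive = meets only the mean limit or only the replicate share; inactive = meets neither condition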
Numbers stand for hits; n = inactive; u = inconclusive; x = no result shown.

SMILES | T cruzi growth-1 | IDH1 R132H inh | Pf Dd2 inh | KDM4C inh | T cruzi growth-2 | T cruzi growth-3 | NIH3T3 tox | 3T3 cytotox 2
Cc1c(C(=O)OC(C)C)sc2ncn(CC(=O)Nc3ccccc3C(F)(F)F)c(=O)c12 | x | n | x | x | x | x | x | x
C[C@@H]1CN([C@@H](C)CO)S(=O)(=O)c2ccc(C3=CCCC3)cc2O[C@@H]1CN(C)C(=O)c1ccccc1 | 100 | n | n | n | 114 | n | n | n
N#C[C@@H]1[C@H](c2ccc(C#Cc3ccc(F)cc3)cc2)[C@@H](CO)N1C(=O)C1CC1 | 102.8 | x | n | n | 104.5 | 108.0 | n | 98.0
Clc1snnc1CN1CCOCC1 | x | n | x | x | x | x | x | x
CO[C@@H]1CN(C)C(=O)c2ccc(NS(=O)(=O)c3cccc(F)c3)cc2OC[C@H](C)N(Cc2cc(F)ccc2F)C[C@@H]1C | x | n | n | n | x | x | x | x
C[C@@H]1CN([C@H](C)CO)C(=O)Cc2cc(NS(=O)(=O)c3ccc(Cl)cc3)ccc2O[C@H]1CN(C)Cc1ccc(Cl)c(Cl)c1 | 97.1 | n | n | n | 107.5 | 107.2 | n | 102.5
CCC(C)C(O)C(C)(O)/C=C/C1=CC2=CC(=O)C(C)(O)C(O)C2CO1 (configuration not stated) | x | n | x | x | x | x | x | x
COc1ccc(S(=O)(=O)N[C@H]2C=C[C@@H](CC(=O)N3CCC(Cc4ccccc4)CC3)O[C@H]2CO)cc1 | 110 | n | n | n | n | n | n | 70
COC(=O)C1=C(C)Nc2ncnn2C1c1cccc(OC)c1OCc1ccccc1 (configuration not stated) | x | n | x | x | x | x | x | x
CC(C)CC#Cc1ccc2c(c1)O[C@@H](CN(C)C(=O)NC(C)C)[C@@H](C)CN([C@@H](C)CO)S2(=O)=O | n | n | n | n | x | x | x | x
Cc1cc(C)nc(SC(C)C(=O)Nc2ccc(Cl)cc2)n1 (configuration not stated) | x | n | x | x | x | x | x | x
CC1CC(O)CC(C)(C)C1(O)/C=C/C(CO)O[C@@H]1O[C@H](CO)[C@@H](O)[C@H](O)[C@H]1O (some centres not stated) | x | n | x | x | x | x | x | x
C[C@@H]1CN([C@@H](C)CO)C(=O)c2cccc(NC(=O)c3ccncc3)c2O[C@@H]1CN(C)Cc1ccc(Cl)c(Cl)c1 | 97 | n | n | n | 100 | n | n | n
C[C@@H]1CCCCO[C@@H](CN(C)C(=O)Nc2ccc(C(F)(F)F)cc2)[C@@H](C)CN([C@@H](C)CO)C(=O)c2cc(N(C)C)ccc2O1 | 99.7 | n | n | n | 111.2 | n | n | n
C[C@H](CO)N1C[C@H](C)[C@@H](CN(C)S(=O)(=O)c2ccc(F)cc2)OCCCC[C@H](C)Oc2ccc(NS(=O)(=O)c3ccc(Cl)cc3)cc2C1=O | 100 | n | n | n | u | u | 48 | 27
Cc1ccnc(SCC(=O)Nc2sc3c(c2C(=O)Nc2ccccc2)CCCC3)n1 | x | n | x | x | x | x | x | x
Cc1ccccc1-c1ccc2c(c1)O[C@H](CN(C)C(=O)Nc1ccccc1)[C@@H](C)CN([C@@H](C)CO)S2(=O)=O | 92 | n | n | n | 102 | n | u | 64
C[C@@H]1CN([C@@H](C)CO)S(=O)(=O)c2ccc(C3=CCCC3)cc2O[C@@H]1CN(C)Cc1cccnc1 | 100 | x | n | n | u | n | u | 46
C[C@@H]1CN([C@@H](C)CO)C(=O)Cc2cc(NC(=O)c3ccncc3)ccc2O[C@H]1CN(C)Cc1ccc(-c2ccccc2)cc1 | 109 | n | n | n | 104 | 111 | n | 103
COc1ccc(C#Cc2ccc([C@@H]3[C@H]4CN(C(=O)c5ccncc5)CCCCN4[C@H]3CO)cc2)cc1 | n | x | n | n | x | x | x | x
C[C@@H]1CN([C@@H](C)CO)C(=O)c2cccc(NC(=O)C3CCOCC3)c2O[C@@H]1CN(C)C(=O)Nc1cccc2ccccc12 | 100.1 | n | n | n | n | n | n | n
O=C(N/N=C/c1c[nH]c2ccccc12)c1ccccn1 | x | n | x | x | x | x | x | x
OC[C@H]1[C@H](c2ccc(-c3ccccc3F)cc2)[C@@H]2CN(Cc3cncnc3)CCCCN12 | 108 | x | n | n | 108 | n | n | 36
N#Cc1cccc(-c2ccc3c(c2)[C@@H]2[C@@H](CCN2Cc2cncnc2)[C@H](CO)N3)c1 | 112.0 | x | n | n | 114.7 | n | n | 39.5
C[C@@H]1CCCCO[C@H](CN(C)S(=O)(=O)c2ccc(Cl)cc2)[C@@H](C)CN([C@H](C)CO)C(=O)c2cc(NC(=O)c3ccccc3)ccc2O1 | n | n | n | n | x | x | x | x
SMILES | T cruzi growth-1 | IDH1 R132H inh | Pf Dd2 inh | KDM4C inh | T cruzi growth-2 | T cruzi growth-3 | NIH3T3 tox | 3T3 cytotox 2
COc1cccc(NC(=O)N(C)C[C@@H]2Oc3cc(C#Cc4ccccc4)ccc3S(=O)(=O)N([C@H](C)CO)C[C@@H]2C)c1 | 86 | x | -90 | x | 104 | u | n | n
CC(=O)N1CCCCN2[C@H](CO)[C@@H](c3ccc(C#Cc4ccccc4F)cc3)[C@@H]2C1 | 113 | x | n | n | 108 | n | 36 | 101
C[C@H](CO)N1C[C@H](C)[C@@H](CN(C)Cc2ccccc2)OCCCC[C@H](C)Oc2ccc(NS(C)(=O)=O)cc2C1=O | 99.0 | n | n | n | n | n | n | n
O=C(c1ccc(F)cc1)N1CCCCN2[C@@H](CO)[C@H](c3ccc(-c4ccc(F)cc4)cc3)[C@@H]2C1 | 104 | x | n | x | n | n | 44 | 106
C[C@H]1CN([C@@H](C)CO)S(=O)(=O)c2ccc(C3=CCCC3)cc2O[C@@H]1CN(C)C(=O)C1CCC1 | n | x | n | n | x | x | x | x
C[C@H]1CN([C@@H](C)CO)C(=O)Cc2cc(NS(=O)(=O)c3cn(C)cn3)ccc2O[C@H]1CN(C)Cc1ccc(Oc2ccccc2)cc1 | n | n | n | n | x | x | x | x
CC(=O)c1ccc(OC(=O)C(Cc2ccccc2)N2C(=O)C3C4C=CC(C5CC45)C3C2=O)cc1 (configuration not stated) | x | n | x | x | x | x | x | x
COc1cccc(NC(=O)N(C)C[C@@H]2Oc3cc(C#Cc4ccc(F)cc4)ccc3S(=O)(=O)N([C@H](C)CO)C[C@H]2C)c1 | 103 | x | n | n | 98 | n | n | 55
C[C@@H]1CCCCO[C@H](CN(C)C(=O)Nc2ccc(F)cc2)[C@H](C)CN([C@H](C)CO)C(=O)c2cc(NC(=O)c3ccccc3)ccc2O1 | u | x | u | n | 102 | n | n | n
COC(=O)c1cccc(NC(=O)CN(c2ccc(F)cc2)S(C)(=O)=O)c1C | x | n | x | x | x | x | x | x
C[C@H]1CN([C@@H](C)CO)C(=O)c2cc(NC(=O)Nc3ccc(C(F)(F)F)cc3)ccc2O[C@H]1CN(C)CC1CCCCC1 | n | n | n | x | x | x | x | x
CCCNC(=O)N(C)C[C@H]1Oc2cc(C#Cc3cccc(F)c3)ccc2S(=O)(=O)N([C@H](C)CO)C[C@@H]1C | 113.7 | n | n | n | n | n | n | 59.9
COc1cccc(C#Cc2ccc3c(c2)O[C@@H](CN(C)C(C)=O)[C@H](C)CN([C@H](C)CO)S3(=O)=O)c1 | n | n | n | n | x | x | x | x
